Molecules are shown by their SMILES. In brackets after ≈: the same amount, converted by molar mass.

The IC50 is the concentration at which inhibition is half-maximal. Read a high IC50 as a need for much substance.

Common to all, as to assay type: cell-based
Experiment [1] has as its system HepG2. In words: Cytotoxicity against human HepG2 cells by MTT assay. An outline of the steps: (§1)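 In vitro cytotoxicity by MTT colorimetric read-out on human tumor cultures: BT474 (breast carcinoma), CHAGO (lung carcinoma), Hep-G2 (hepatocarcinoma), KATO-3 (gastric carcinoma) and SW-620 (colon carcinoma). Each pure isolate was tested on all five lines.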
Background: Tetrazolium dyes change colour on reduction, which living cells bring about.

Experiment [2] in a line: Cytotoxicity against human BT474 cells by MTT assay. The following applies: BT-474. An outline of the steps: as §1
The test system of experiment [3] is SW-620. In words: Cytotoxicity against human SW620 cells by MTT assay. An outline of the steps: as §1
Experiment [4] can be described thus: Cytotoxicity against human KATO3 cells by MTT assay. An outline of the steps:
as §1

A short description of experiment [5]: Cytotoxicity against human CHAGO cells by MTT assay. An outline of the steps:
as §1

For the compound `C/C1=C\CC[C@](C)(O)/C=C/[C@H](C(C)C)CCc2coc(c2)C1` [FURANOCEMBRANOID 1], the IC50 in experiment [1] turned out to be 5.6 µg/mL (≈ 18.5 µM); in experiment [2], 7.8 µg/mL (≈ 25.8 µM); in experiment [3], 6.3 µg/mL (≈ 20.8 µM); in experiment [4] it was 5.9 µg/mL (≈ 19.5 µM); in experiment [5], 7 µg/mL (≈ 23.1 µM).
Taken in the same sequence, the figures for `CC(C)[C@H]1/C=C/[C@@](C)(O)CC[C@@H]2O[C@@]2(C)Cc2cc(co2)CC1` [FURANOCEMBRANOID 2] were over 10 µg/mL, 9.5 µg/mL (≈ 29.8 µM), 9.9 µg/mL (≈ 31.1 µM), 6.8 µg/mL (≈ 21.4 µM) and over 10 µg/mL.
Take `CC(C)[C@H]1/C=C/[C@@](C)(O)CC[C@@H](O)[C@@](C)(O)Cc2cc(co2)CC1` [FURANOCEMBRANOID 3]: the IC50 in experiment [1] was 5.7 µg/mL (≈ 16.9 µM); in experiment [2], 9.6 µg/mL (≈ 28.5 µM); in experiment [3] it was 5.6 µg/mL (≈ 16.6 µM); in experiment [4], 8.2 µg/mL (≈ 24.4 µM); in experiment [5], 7.1 µg/mL (≈ 21.1 µM).
As to `CC(C)[C@H]1/C=C/[C@@](C)(O)CC[C@@H](O)[C@@](C)(O)C[C@H]2C=C(CC1)C(=O)O2` [FURANOCEMBRANOID 4], the IC50 in experiment [1] is 6.1 µg/mL (≈ 17.3 µM); in experiment [2], 9.6 µg/mL (≈ 27.2 µM); in experiment [3] it was 6 µg/mL (≈ 17 µM); in experiment [4], 8.1 µg/mL (≈ 23 µM); in experiment [5] it was 9.3 µg/mL (≈ 26.4 µM).

The values above are taken from ChEMBL document CHEMBL1142115, “Furanocembranoids from the stem bark of Croton oblongifolius” (J Nat Prod, 2007).
